Experimental data reported in ChEMBL document CHEMBL2169809, “Identification of high-affinity P2Y₁₂ antagonists based on a phenylpyrazole glutamic acid piperazine backbone” (J Med Chem, 2012).

Key:
Platelet [1] = experiment: Inhibition of ADP-stimulated platelet aggregation in human platelet rich plasma by 96-well format based turbidimetric method; type: functional
Procedure, shortened: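 Citrated (ACD-A) donor blood was spun at 150g for 15 min at room temperature to give PRP. PRP was adjusted with PPP to 3 × 10^8 platelets/mL. Compound, diluted in NaCl, was preincubated with hPRP for 5 min before ADP was added.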

P2Y purinoceptor 12 = P2Y purinoceptor 12 (Homo sapiens, UniProt Q9H244); experiment: Displacement of [33P]2-MeS-ADP from human recombinant P2Y12 receptor expressed in CHO cell membranes by scintillation counting method
Chain of P2Y purinoceptor 12 (Q9H244 whole entry): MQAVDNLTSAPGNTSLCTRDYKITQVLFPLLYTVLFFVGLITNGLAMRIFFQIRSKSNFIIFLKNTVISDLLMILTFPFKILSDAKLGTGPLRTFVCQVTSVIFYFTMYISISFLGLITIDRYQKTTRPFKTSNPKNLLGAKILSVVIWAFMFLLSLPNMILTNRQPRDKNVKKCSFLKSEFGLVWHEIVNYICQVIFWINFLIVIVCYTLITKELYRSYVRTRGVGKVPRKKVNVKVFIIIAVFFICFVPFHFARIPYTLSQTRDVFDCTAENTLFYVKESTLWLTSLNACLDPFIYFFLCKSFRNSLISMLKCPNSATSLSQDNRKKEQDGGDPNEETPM

Platelet [2] = experiment: Inhibition of ADP-stimulated platelet aggregation in human platelet rich plasma by light transmission aggregometry based Born method; type: functional, cell-based

SMILES | IC50 (Platelet [1]) | Ki (P2Y purinoceptor 12) | IC50 (Platelet [2])
CCOC(=O)N1CCN(C(=O)[C@H](CCC(=O)O)NC(=O)c2cc(OCC(=O)N3CCC[C@H]3C(=O)NC(C)(C)C)n(-c3ccccc3)n2)CC1 | 17 nM | 41 nM | 70 nM
CCCCOC(=O)N1CCN(C(=O)[C@H](CCCO)NC(=O)c2cc(OCC(=O)N3CCC[C@H]3C(=O)NC3CCC3)n(-c3ccccc3)n2)CC1 | 92 nM | 6.5 nM | 70 nM
CNc1cc2[nH]c(=O)n(-c3ccc(NC(=O)NS(=O)(=O)c4ccc(Cl)s4)cc3)c(=O)c2cc1F [ELINOGREL] | 2810 nM | 23 nM | 
CCOC(=O)N1CCN(C(=O)[C@H](CCC(=O)O)NC(=O)c2cc(OCC(=O)N(CC)CC)n(-c3ccccc3)n2)CC1 | > 10000 nM | > 5000 nM | 
CCOC(=O)N1CCN(C(=O)[C@H](CCC(=O)O)NC(=O)c2cc(OCC(=O)N3CCC[C@H]3C(=O)N3CCCCC3)n(-c3ccccc3)n2)CC1 | 70 nM | 56 nM | 73 nM
CCOC(=O)N1CCN(C(=O)[C@H](CCC(=O)O)NC(=O)c2cc(OCC(=O)C3CCC3)n(-c3ccccc3)n2)CC1 | 7410 nM | 574 nM | 
CCOC(=O)N1CCN(C(=O)[C@H](CNS(C)(=O)=O)NC(=O)c2cc(OCC(=O)N3CCC[C@H]3C(=O)NC3CCC3)n(-c3ccccc3)n2)CC1 | 1200 nM | 48 nM | 
COc1cccc(N2CCN(C(=O)[C@H](CCC(=O)O)NC(=O)c3cc(OCC(=O)N4CCC[C@H]4C(=O)NC4CCC4)n(-c4ccccc4)n3)CC2)c1 | 790 nM | 30 nM | 
CCCCOC(=O)N1CCN(C(=O)[C@H](CCC(=O)O)NC(=O)c2cc(OCC(=O)N3CCC[C@H]3C(=O)NC3CCC3)n(-c3ccccc3)n2)CC1 | 19 nM | 0.8 nM | 13 nM
CCOC(=O)N1CCN(C(=O)[C@H](CCC(=O)O)NC(=O)c2cc(OCC(=O)N3CCC[C@H]3C(=O)N(C)C3CCC3)n(-c3ccccc3)n2)CC1 | 220 nM | 27 nM | 
CCOC(=O)N1CCN(C(=O)[C@@H](NC(=O)c2cc(OCC(=O)N3CCC[C@H]3C(=O)NC3CCC3)n(-c3ccccc3)n2)C(C)C)CC1 | 1900 nM | 183 nM | 
O=C(O)CC[C@H](NC(=O)c1cc(OCC(=O)N2CCC[C@H]2C(=O)NC2CCC2)n(-c2ccccc2)n1)C(=O)N1CCC(C(=O)c2ccccc2)CC1 | 1330 nM | 40 nM | 
CCCNC(=O)[C@@H]1CCCN1C(=O)COc1cc(C(=O)N[C@@H](CCC(=O)O)C(=O)N2CCN(C(=O)OCC)CC2)nn1-c1ccccc1 | 58 nM | 66 nM | 91 nM
O=C(O)CC[C@H](NC(=O)c1cc(OCC(=O)N2CCC[C@H]2C(=O)NC2CCC2)n(-c2ccccc2)n1)C(=O)N1CCN(C(=O)OCc2ccccc2)CC1 | 124 nM | 5.7 nM | 
CCOC(=O)N1CCN(C(=O)[C@H](CCC(=O)O)NC(=O)c2cc(OCC(=O)C(C)(C)C)n(-c3ccccc3)n2)CC1 | 3730 nM | 242 nM | 2460 nM
CCOC(=O)N1CCN(C(=O)[C@H](CCC(=O)O)NC(=O)c2cc(OCC(=O)N3CC[C@H]3C(=O)NC3CCC3)n(-c3ccccc3)n2)CC1 | 76 nM | 42 nM | 
CCOC(=O)N1CCN(C(=O)[C@H](CCC(=O)O)NC(=O)c2cc(OCC(=O)N3CCC[C@H]3C(N)=O)n(-c3ccccc3)n2)CC1 | 3100 nM | 283 nM | 
CCCCOC(=O)NC1CCN(C(=O)[C@H](CCC(=O)O)NC(=O)c2cc(OCC(=O)N3CCC[C@H]3C(=O)NC3CCC3)n(-c3ccccc3)n2)C1 (some centres undefined) | 1880 nM | 82 nM | 
O=C(O)CC[C@H](NC(=O)c1cc(OCC(=O)N2CCC[C@H]2C(=O)NC2CCC2)n(-c2ccccc2)n1)C(=O)N1CCN(C(=O)OC2CCC2)CC1 | 14 nM | 5 nM | 
O=C(O)CC[C@H](NC(=O)c1cc(OCC(=O)N2CCC[C@H]2C(=O)NC2CCC2)n(-c2ccccc2)n1)C(=O)N1CCN(C(=O)c2ccccc2)CC1 | 1230 nM | 130 nM | 
CCCCOC(=O)NC1CCN(C(=O)[C@H](CCC(=O)O)NC(=O)c2cc(OCC(=O)N3CCC[C@H]3C(=O)NC3CCC3)n(-c3ccccc3)n2)CC1 | 55 nM | 22 nM | 120 nM
CCOC(=O)N1CCN(C(=O)[C@H](CCC(=O)O)NC(=O)c2cc(OCC(=O)N3CCC[C@H]3C(=O)NC3CCC3)n(-c3ccccc3)n2)[C@@H](C)C1 | 430 nM | 54 nM | 
CCOC(=O)N1CCN(C(=O)[C@H](CCC(=O)O)NC(=O)c2cc(OCC(=O)N3CCC[C@H]3C(=O)NC3CCC3)n(-c3ccccc3)n2)C[C@@H]1C | 1510 nM | 80 nM | 
CCOC(=O)N1CCN(C(=O)[C@H](CCC(=O)O)NC(=O)c2cc(OCC(=O)N3CCCC3=O)n(-c3ccccc3)n2)CC1 | 900 nM | 173 nM | 
CCOC(=O)N1CCN(C(=O)[C@H](C)NC(=O)c2cc(OCC(=O)N3CCC[C@H]3C(=O)NC3CCC3)n(-c3ccccc3)n2)CC1 | 2210 nM | 111 nM | 
CCOC(=O)N1CCN(C(=O)[C@H](CCC(=O)O)NC(=O)c2cc(OCC(=O)N3CCC[C@H]3C(=O)NC3CCC3)n(-c3ccccc3)n2)C[C@H]1C | 335 nM | 51 nM | 
